Experiments:
[1] = Clearance in CD1 mouse at 3.0 mg/kg, iv; assay type: ADME, organism-based; design: dose 3 mg/kg, route intravenous; details: in vivo
Procedure, shortened: (§1)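 Male CD-1 mice (26-30 g) were dosed iv via the tail vein or po by gavage. Blood was taken by cardiac puncture after CO₂ asphyxiation at set times. Plasma proteins were precipitated with acidified methanol. Samples were quantified by LC-ESI-MS against external standards from spiked control plasma.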

[2] = Oral bioavailability in CD1 mouse at 10 mg/kg; assay type: ADME, organism-based; details: in vivo; procedure, shortened: as §1
[3] = Half life in CD1 mouse at 3.0 mg/kg, iv; assay type: ADME, organism-based; design: dose 3 mg/kg, route intravenous; details: in vivo; procedure, shortened: as §1
[4] = Volume of distribution in CD1 mouse at 3.0 mg/kg, iv; assay type: ADME, organism-based; design: dose 3 mg/kg, route intravenous; details: in vivo; procedure, shortened: as §1
[5] = AUC in CD1 mouse at 3.0 mg/kg, iv; assay type: ADME, organism-based; design: dose 3 mg/kg, route intravenous; details: plasma; procedure, shortened: as §1
[6] = target: T1, Poly [ADP-ribose] polymerase 1 (Homo sapiens, UniProt P09874); assay: Inhibition of PARP1 by scintillation counting
T1 sequence (P09874 whole entry): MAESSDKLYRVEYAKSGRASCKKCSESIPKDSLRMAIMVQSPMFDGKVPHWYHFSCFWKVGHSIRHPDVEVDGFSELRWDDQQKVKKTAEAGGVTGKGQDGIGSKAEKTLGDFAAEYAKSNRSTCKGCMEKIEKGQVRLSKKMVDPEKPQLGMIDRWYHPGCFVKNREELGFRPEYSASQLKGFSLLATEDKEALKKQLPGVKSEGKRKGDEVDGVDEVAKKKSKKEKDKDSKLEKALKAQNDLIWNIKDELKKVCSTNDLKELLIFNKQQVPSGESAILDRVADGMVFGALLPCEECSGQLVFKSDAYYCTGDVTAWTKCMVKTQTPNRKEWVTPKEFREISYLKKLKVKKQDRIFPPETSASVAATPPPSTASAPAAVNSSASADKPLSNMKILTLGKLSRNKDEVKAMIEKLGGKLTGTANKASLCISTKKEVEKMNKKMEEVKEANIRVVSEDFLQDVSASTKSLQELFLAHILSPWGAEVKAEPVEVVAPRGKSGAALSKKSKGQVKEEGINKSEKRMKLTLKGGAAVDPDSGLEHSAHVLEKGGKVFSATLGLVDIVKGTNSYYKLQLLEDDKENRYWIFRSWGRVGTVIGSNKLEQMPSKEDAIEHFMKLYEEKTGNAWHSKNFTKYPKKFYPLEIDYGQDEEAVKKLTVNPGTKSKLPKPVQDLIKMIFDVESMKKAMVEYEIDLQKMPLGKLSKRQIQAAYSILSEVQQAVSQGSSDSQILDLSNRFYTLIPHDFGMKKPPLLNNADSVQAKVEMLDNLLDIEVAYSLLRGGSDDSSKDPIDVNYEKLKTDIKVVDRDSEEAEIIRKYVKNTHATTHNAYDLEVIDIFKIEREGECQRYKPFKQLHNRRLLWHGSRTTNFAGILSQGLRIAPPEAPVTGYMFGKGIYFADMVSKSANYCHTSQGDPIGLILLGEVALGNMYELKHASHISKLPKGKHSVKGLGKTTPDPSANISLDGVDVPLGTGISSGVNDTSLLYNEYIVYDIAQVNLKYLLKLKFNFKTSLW

[7] = target: T1, Poly [ADP-ribose] polymerase 1; assay: Inhibition of PARP1 in human C41 cells after 30 mins by cell-based assay
[8] = Cmax in CD1 mouse at 10 mg/kg, po; assay type: ADME, organism-based; design: dose 10 mg/kg, route oral; details: in vivo; procedure, shortened: as §1
[9] = AUC in CD1 mouse at 10 mg/kg, po; assay type: ADME, organism-based; design: dose 10 mg/kg, route oral; details: plasma; procedure, shortened: as §1
B16-F10 [10] = assay: Antitumor activity against mouse B16F10 cells implanted in C57BL/6 mouse at 10 mg/kg, po BID for 5 days measured on day 12 in presence of DNA alkylating agent temozolomide; assay type: functional; details: read-out: TGI
Procedure, shortened: (§2)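 B16F10 syngeneic model: cells in Matrigel (1:1) were injected sc into the flank at 6 × 10⁴ cells per mouse. Recipients were female C57BL/6 mice, 6-8 weeks old, 18-20 g. Temozolomide was given po q.d. at 50 mg/kg/day for 5 consecutive days. Over the same period the PARP inhibitor was given po b.i.d. Read-out was relative tumor growth inhibition on the stated day.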

B16-F10 [11] = assay: Antitumor activity against mouse B16F10 cells implanted in C57BL/6 mouse at 10 mg/kg, po BID for 5 days measured on day 19 in presence of DNA alkylating agent temozolomide; assay type: functional; details: read-out: TGI; procedure, shortened: as §2
B16-F10 [12] = assay: Antitumor activity against mouse B16F10 cells implanted in C57BL/6 mouse at 30 mg/kg, po BID for 5 days measured on day 12 in presence of DNA alkylating agent temozolomide; assay type: functional; details: read-out: TGI; procedure, shortened: as §2
B16-F10 [13] = assay: Antitumor activity against mouse B16F10 cells implanted in C57BL/6 mouse at 60 mg/kg, po BID for 5 days measured on day 19 in presence of DNA alkylating agent temozolomide; assay type: functional; details: read-out: TGI; procedure, shortened: as §2
B16-F10 [14] = assay: Antitumor activity against mouse B16F10 cells implanted in C57BL/6 mouse at 60 mg/kg, po BID for 5 days measured on day 12 in presence of DNA alkylating agent temozolomide; assay type: functional; details: read-out: TGI; procedure, shortened: as §2
B16-F10 [15] = assay: Antitumor activity against mouse B16F10 cells implanted in C57BL/6 mouse at 30 mg/kg, po BID for 5 days measured on day 19 in presence of DNA alkylating agent temozolomide; assay type: functional; details: read-out: TGI; procedure, shortened: as §2
B16-F10 [16] = assay: Antitumor activity against mouse B16F10 cells implanted in C57BL/6 mouse at 50 mg/kg, po QD for 5 days measured on day 16; assay type: functional; details: read-out: TGI
B16-F10 [17] = assay: Antitumor activity against mouse B16F10 cells implanted in C57BL/6 mouse at 50 mg/kg, po QD for 5 days measured on day 12; assay type: functional; details: read-out: TGI
B16-F10 [18] = assay: Antitumor activity against mouse B16F10 cells implanted in C57BL/6 mouse at 3 mg/kg, po BID for 5 days measured on day 19 in presence of DNA alkylating agent temozolomide; assay type: functional; details: read-out: TGI
B16-F10 [19] = assay: Antitumor activity against mouse B16F10 cells implanted in C57BL/6 mouse at 3 mg/kg, po BID for 5 days measured on day 16 in presence of DNA alkylating agent temozolomide; assay type: functional; details: read-out: TGI
B16-F10 [20] = assay: Antitumor activity against mouse B16F10 cells implanted in C57BL/6 mouse at 30 mg/kg, po BID for 5 days measured on day 16 in presence of DNA alkylating agent temozolomide; assay type: functional; details: B16-F10, read-out: TGI; procedure, shortened: as §2
B16-F10 [21] = assay: Antitumor activity against mouse B16F10 cells implanted in C57BL/6 mouse at 10 mg/kg, po BID for 5 days measured on day 16 in presence of DNA alkylating agent temozolomide; assay type: functional; details: B16-F10, read-out: TGI; procedure, shortened: as §2

## NC(=O)c1cccc2[nH]c(-c3ccc(-c4ncc[nH]4)cc3)nc12
[1]
  clearance: 533 mL/min/kg
[2]
  bioavailability: 0%
[3]
  half-life: 33.6 min
[4]
  Vd: 26 L/kg
[5]
  AUC: 0.31 µM·h
[6]
  Ki: 2.2 nM
[7]
  EC50: 2.2 nM

## NC(=O)c1cccc2[nH]c(-c3ccc(-c4ccccc4)cc3)nc12
[6]
  Ki: 2 nM
[7]
  EC50: 71 nM

## NC(=O)c1cccc2[nH]c(-c3ccc(-c4nnn[nH]4)cc3)nc12
[6]
  Ki: 20 nM

## NC(=O)c1cccc2[nH]c(-c3ccc(-c4cnc[nH]4)cc3)nc12
[6]
  Ki: 1.2 nM
[7]
  EC50: 3.7 nM

## NC(=O)c1cccc2[nH]c(-c3ccc(-c4cccnc4)cc3)nc12
[1]
  clearance: 147 mL/min/kg
[8]
  Cmax: 2200 nM
[2]
  bioavailability: 73%
[3]
  half-life: 34.8 min
[4]
  Vd: 7.3 L/kg
[5]
  AUC: 1.1 µM·h
[9]
  AUC: 2.7 µM·h

## Cc1nc(-c2ccc(-c3nc4c(C(N)=O)cccc4[nH]3)cc2)co1
[6]
  Ki: 2.4 nM
[7]
  EC50: 18 nM

## NC(=O)c1cccc2[nH]c(-c3ccc(-c4nnco4)cc3)nc12
[1]
  clearance: 55 mL/min/kg
[8]
  Cmax: 2700 nM
[2]
  bioavailability: 41%
B16-F10 [10]
  inhibition in vivo at 10 mg/kg: 57%
[3]
  half-life: 21.6 min
B16-F10 [11]
  inhibition in vivo at 10 mg/kg: 53%
B16-F10 [12]
  inhibition in vivo at 30 mg/kg: 59%
[4]
  Vd: 1.7 L/kg
B16-F10 [13]
  inhibition in vivo at 60 mg/kg: 81%
B16-F10 [14]
  inhibition in vivo at 60 mg/kg: 67%
[5]
  AUC: 3 µM·h
[6]
  Ki: 1 nM
[9]
  AUC: 4 µM·h
B16-F10 [15]
  inhibition in vivo at 30 mg/kg: 72%
[7]
  EC50: 3.7 nM

## NC(=O)c1cccc2[nH]c(-c3ccc(-c4nc(=O)o[nH]4)cc3)nc12
[6]
  Ki: 16 nM

## NC(=O)c1cccc2[nH]c(-c3ccc(-c4nsc(=O)[nH]4)cc3)nc12
[6]
  Ki: 5.2 nM
[7]
  EC50: 461 nM

## NC(=O)c1cccc2[nH]c(-c3ccc(-c4ccncc4)cc3)nc12
[1]
  clearance: 167 mL/min/kg
[8]
  Cmax: 760 nM
[2]
  bioavailability: 44%
[3]
  half-life: 24 min
[4]
  Vd: 5.9 L/kg
[5]
  AUC: 0.94 µM·h
[9]
  AUC: 1.4 µM·h

## NC(=O)c1cccc2[nH]c(-c3ccc(-c4cnco4)cc3)nc12
[1]
  clearance: 300 mL/min/kg
[8]
  Cmax: 70 nM
[2]
  bioavailability: 6%
[3]
  half-life: 58.2 min
[4]
  Vd: 26 L/kg
[5]
  AUC: 0.54 µM·h
[6]
  Ki: 0.76 nM
[9]
  AUC: 0.11 µM·h
[7]
  EC50: 0.99 nM

## Cc1noc(-c2ccc(-c3nc4c(C(N)=O)cccc4[nH]3)cc2)n1
[6]
  Ki: 4 nM
[7]
  EC50: 9.1 nM

## NC(=O)c1cccc2[nH]c(-c3ccc(-c4csc(N)n4)cc3)nc12
[6]
  Ki: 2.2 nM
[7]
  EC50: 26 nM

## Cn1ccc(-c2ccc(-c3nc4c(C(N)=O)cccc4[nH]3)cc2)n1
[6]
  Ki: 4.5 nM
[7]
  EC50: 20 nM

## Cn1nnc2c(C(N)=O)ncn2c1=O [TEMOZOLOMIDE]
B16-F10 [16]
  inhibition in vivo at 50 mg/kg: 56%
B16-F10 [17]
  inhibition in vivo at 50 mg/kg: 43%

## NC(=O)c1cccc2[nH]c(-c3ccc(-c4n[nH]c(=O)o4)cc3)nc12
[6]
  Ki: 1.6 nM
[7]
  EC50: 64 nM

## NC(=O)c1cccc2[nH]c(-c3ccc(-c4cscn4)cc3)nc12
[6]
  Ki: 1.7 nM
[7]
  EC50: 3.7 nM

## NC(=O)c1cccc2[nH]c(-c3ccc(-c4cn5ccc(C(F)(F)F)cc5n4)cc3)nc12
[6]
  Ki: 6.8 nM
[7]
  EC50: 20 nM

## NC(=O)c1cccc2[nH]c(-c3ccc(-c4ccno4)cc3)nc12
[6]
  Ki: 10 nM
[7]
  EC50: > 1000 nM

## NC(=O)c1cccc2[nH]c(-c3ccc(-c4ccccn4)cc3)nc12
[1]
  clearance: 123 mL/min/kg
B16-F10 [18]
  inhibition in vivo at 3 mg/kg: 23%
[8]
  Cmax: 1800 nM
[2]
  bioavailability: 141%
[3]
  half-life: 37.2 min
B16-F10 [19]
  inhibition in vivo at 3 mg/kg: 66%
B16-F10 [11]
  inhibition in vivo at 10 mg/kg: 32%
[4]
  Vd: 6.6 L/kg
B16-F10 [20]
  inhibition in vivo at 30 mg/kg: 72%
B16-F10 [21]
  inhibition in vivo at 10 mg/kg: 83%
[5]
  AUC: 1.3 µM·h
[9]
  AUC: 6.1 µM·h
B16-F10 [15]
  inhibition in vivo at 30 mg/kg: 70%

## NC(=O)c1cccc2[nH]c(-c3ccc(-c4nc(=S)o[nH]4)cc3)nc12
[6]
  Ki: 3.8 nM
[7]
  EC50: 328 nM

## NC(=O)c1cccc2[nH]c(-c3ccc(-c4cn5ccccc5n4)cc3)nc12
[6]
  Ki: 2.9 nM
[7]
  EC50: 20 nM
